For one series, the system named is MDA-MB-231. Kind of series: Growth inhibition of human MDA-MB-231 cells after 72 hrs by ATPlite assay. Format: functional. The settings on record: MDA-MB-231, 72 h. In a few lines:
(§1)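 Cells seeded at about 3000 per well, grown 24 h, then given fresh medium and test compound in triplicate at 0.5 to 100µM in DMSO (0.5% final). Exposure 72 h at 37 °C, 5% CO₂. Viability measured by ATPlite luminescence and normalized to DMSO-treated controls. GI50 obtained by curve fitting. HeLa cultured in DMEM/10% FBS; MCF7, MDA-MB-231 and PC3 cultured in RPMI+GlutaMAX/10% FBS.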

In series [1] the target is Phosphatidylinositol 4,5-bisphosphate 3-kinase catalytic subunit alpha isoform (Homo sapiens, UniProt P42336). Kind of series: Inhibition of PI3Kalpha by LanthaScreen Eu kinase binding assay. A digest of the protocol: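 Eu kinase binding TR-FRET assay (tracer displacement). PIK3CA/PIK3R1 at 5 nM with kinase tracer 20 nM and Eu-anti-His antibody 2 nM, all final. Buffer 25 mM Tris-HCl, 5 mM MgCl2, 0.02% CHAPS.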
Phosphatidylinositol 4,5-bisphosphate 3-kinase catalytic subunit alpha isoform, sequence (P42336 whole entry, canonical isoform): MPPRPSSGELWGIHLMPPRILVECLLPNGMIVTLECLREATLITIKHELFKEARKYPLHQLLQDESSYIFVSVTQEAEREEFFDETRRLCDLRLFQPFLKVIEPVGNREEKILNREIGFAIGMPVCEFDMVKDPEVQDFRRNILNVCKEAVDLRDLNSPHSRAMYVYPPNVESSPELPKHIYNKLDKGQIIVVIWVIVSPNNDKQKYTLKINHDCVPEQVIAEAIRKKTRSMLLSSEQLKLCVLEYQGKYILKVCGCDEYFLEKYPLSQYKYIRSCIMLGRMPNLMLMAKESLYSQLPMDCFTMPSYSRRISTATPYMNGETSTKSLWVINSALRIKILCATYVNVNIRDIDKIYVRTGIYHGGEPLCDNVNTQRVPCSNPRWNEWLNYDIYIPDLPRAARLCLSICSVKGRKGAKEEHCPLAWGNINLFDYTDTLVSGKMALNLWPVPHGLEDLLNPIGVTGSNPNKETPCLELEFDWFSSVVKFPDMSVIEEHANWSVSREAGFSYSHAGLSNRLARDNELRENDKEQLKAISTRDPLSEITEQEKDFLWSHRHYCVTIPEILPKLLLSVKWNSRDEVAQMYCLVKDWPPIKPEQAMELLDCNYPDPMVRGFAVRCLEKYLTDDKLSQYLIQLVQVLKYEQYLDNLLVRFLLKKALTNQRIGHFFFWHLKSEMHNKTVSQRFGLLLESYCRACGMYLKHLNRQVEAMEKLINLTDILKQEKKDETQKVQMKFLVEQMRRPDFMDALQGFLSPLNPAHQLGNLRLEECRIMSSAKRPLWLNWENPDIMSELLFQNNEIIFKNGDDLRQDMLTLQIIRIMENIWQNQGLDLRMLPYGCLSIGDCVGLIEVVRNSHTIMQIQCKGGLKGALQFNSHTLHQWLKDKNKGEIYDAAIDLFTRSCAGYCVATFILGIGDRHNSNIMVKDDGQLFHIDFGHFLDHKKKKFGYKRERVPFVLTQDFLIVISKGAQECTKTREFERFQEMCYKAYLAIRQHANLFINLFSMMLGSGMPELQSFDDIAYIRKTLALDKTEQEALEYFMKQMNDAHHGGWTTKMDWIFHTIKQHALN

The next series relates to MCF7. Kind of series: Growth inhibition of human MCF7 cells after 72 hrs by ATPlite assay. It is filed as functional. Conditions: MCF7, 72 h. A digest of the protocol: as §1
A general note: In ATP-based viability assays light output follows the ATP content of the culture.

Series [2] concerns the target T1, Phosphatidylinositol 4,5-bisphosphate 3-kinase catalytic subunit delta isoform (Homo sapiens, UniProt O00329).
T1 sequence (O00329 whole entry): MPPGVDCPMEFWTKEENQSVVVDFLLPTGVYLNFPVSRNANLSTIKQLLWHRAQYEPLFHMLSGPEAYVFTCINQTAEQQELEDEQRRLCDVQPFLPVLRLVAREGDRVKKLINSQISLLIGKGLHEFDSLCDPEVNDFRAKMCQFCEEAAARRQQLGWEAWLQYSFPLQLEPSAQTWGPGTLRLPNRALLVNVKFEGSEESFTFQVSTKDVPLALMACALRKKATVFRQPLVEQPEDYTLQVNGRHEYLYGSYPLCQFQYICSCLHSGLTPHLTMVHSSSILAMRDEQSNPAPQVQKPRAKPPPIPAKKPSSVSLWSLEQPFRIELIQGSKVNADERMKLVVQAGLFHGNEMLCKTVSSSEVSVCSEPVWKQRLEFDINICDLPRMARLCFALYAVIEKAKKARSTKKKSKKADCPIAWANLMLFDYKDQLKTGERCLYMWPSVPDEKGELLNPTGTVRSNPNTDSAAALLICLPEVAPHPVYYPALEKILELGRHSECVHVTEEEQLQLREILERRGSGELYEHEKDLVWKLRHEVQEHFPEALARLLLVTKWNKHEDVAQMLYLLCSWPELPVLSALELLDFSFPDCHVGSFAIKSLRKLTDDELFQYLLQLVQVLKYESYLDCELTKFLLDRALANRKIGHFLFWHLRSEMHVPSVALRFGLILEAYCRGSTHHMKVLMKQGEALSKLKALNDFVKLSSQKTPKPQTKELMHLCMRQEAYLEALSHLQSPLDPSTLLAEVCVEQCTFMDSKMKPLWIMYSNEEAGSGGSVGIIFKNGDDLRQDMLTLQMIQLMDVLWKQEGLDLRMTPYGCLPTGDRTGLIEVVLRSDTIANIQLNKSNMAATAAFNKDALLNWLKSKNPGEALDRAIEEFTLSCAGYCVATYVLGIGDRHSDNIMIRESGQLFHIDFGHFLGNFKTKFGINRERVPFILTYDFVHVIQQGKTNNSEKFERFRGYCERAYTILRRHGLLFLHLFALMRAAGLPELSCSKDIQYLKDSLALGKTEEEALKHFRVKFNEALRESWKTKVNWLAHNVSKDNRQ
Kind of series: Inhibition of PI3Kdelta. The settings on record: read-out: IC50.

The subject of another series is PC-3. The experiment in a line: Growth inhibition of human PC3 cells after 72 hrs by ATPlite assay. The settings on record: PC-3, 72 h. Format: functional. A digest of the protocol: as §1
For series [3], the target named is T2, 3-phosphoinositide-dependent protein kinase 1 (Homo sapiens, UniProt O15530).
T2 sequence (O15530 whole entry): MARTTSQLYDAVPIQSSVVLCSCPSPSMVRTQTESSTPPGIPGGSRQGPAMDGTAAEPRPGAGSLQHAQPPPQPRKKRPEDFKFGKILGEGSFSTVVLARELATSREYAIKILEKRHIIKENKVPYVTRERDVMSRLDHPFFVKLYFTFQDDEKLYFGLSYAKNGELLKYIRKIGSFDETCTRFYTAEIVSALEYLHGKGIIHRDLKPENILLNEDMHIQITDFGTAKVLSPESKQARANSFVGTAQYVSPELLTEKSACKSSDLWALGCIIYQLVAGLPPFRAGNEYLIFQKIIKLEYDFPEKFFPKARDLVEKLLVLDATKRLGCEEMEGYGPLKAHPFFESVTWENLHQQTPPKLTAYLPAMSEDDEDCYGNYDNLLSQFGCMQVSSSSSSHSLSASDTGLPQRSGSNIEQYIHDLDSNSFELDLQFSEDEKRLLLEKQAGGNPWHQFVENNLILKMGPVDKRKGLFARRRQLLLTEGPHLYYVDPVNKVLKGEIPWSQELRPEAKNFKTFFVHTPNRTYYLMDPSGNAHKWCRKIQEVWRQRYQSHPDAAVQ
Kind of series: Inhibition of PDK1 by Z'-LYTE kinase activity assay.

In series [4] the target is Phosphatidylinositol 4,5-bisphosphate 3-kinase catalytic subunit gamma isoform (Homo sapiens, UniProt P48736). Kind of series: Inhibition of PI3Kgamma.
Phosphatidylinositol 4,5-bisphosphate 3-kinase catalytic subunit gamma isoform, sequence (P48736 whole entry, canonical isoform): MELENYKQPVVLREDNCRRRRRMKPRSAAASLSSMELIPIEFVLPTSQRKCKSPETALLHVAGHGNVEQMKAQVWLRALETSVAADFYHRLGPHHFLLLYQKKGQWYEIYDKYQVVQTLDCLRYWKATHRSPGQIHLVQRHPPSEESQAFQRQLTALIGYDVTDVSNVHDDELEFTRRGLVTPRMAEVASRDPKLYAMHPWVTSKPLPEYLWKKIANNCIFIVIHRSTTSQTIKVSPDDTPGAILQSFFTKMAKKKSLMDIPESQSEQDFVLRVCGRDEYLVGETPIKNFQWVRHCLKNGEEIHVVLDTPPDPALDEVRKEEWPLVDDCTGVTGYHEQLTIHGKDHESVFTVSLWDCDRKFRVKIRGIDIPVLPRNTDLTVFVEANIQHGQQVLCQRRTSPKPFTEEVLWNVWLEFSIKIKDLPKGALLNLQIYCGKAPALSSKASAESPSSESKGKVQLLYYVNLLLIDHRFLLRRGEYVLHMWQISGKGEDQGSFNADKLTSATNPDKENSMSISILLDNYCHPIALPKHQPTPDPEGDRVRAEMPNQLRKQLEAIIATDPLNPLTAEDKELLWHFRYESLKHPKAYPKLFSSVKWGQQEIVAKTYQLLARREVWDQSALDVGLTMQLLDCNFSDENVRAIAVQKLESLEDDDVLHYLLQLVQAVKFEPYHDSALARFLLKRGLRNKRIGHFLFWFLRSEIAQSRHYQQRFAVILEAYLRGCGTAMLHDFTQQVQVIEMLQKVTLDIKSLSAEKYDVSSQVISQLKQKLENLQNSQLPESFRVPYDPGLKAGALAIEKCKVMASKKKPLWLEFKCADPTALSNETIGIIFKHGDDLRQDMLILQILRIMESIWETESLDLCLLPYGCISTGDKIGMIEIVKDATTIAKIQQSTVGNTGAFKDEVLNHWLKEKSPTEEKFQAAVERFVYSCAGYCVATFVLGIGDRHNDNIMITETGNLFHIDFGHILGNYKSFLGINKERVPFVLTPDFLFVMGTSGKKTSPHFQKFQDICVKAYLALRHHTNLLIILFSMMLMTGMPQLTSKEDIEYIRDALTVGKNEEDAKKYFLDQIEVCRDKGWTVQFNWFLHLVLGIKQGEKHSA
Series [5] concerns the target T3, Serine/threonine-protein kinase mTOR (Homo sapiens, UniProt P42345). The experiment in a line: Inhibition of mTOR by LanthaScreen Eu kinase binding assay. In a few lines:
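Eu kinase binding TR-FRET displacement with FRAP1 (mTOR) at 5 nM, kinase tracer 20 nM and Eu-anti-GST antibody 2 nM, all final. Buffer 25 mM Tris-HCl, 5 mM MgCl2, 0.02% CHAPS.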

Series [6] concerns the target T3, Serine/threonine-protein kinase mTOR. Kind of series: Inhibition of mTORC1 expressed in HEK293 cells assessed as PRAS40 Ser183 phosphorylation level by LanthaScreen cellular assay. It is filed as cell-based. A digest of the protocol:
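HEK293E cells stably expressing GFP-substrate fusions (AKT for pThr308; PRAS40 for pSer183), 20,000 per well, serum-starved overnight in low-glucose DMEM + 0.1% BSA. Lysed with 2 nM Tb-labeled phosphospecific antibody; TR-FRET read after 2 h at room temperature. IC50 by curve fitting.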
(In general: TR-FRET usually uses a lanthanide donor and a delayed reading to cut background.)

Series [7] deals with RAC-alpha serine/threonine-protein kinase (Homo sapiens) (UniProt P31749). Kind of series: Inhibition of AKT1 by biochemical assay.
RAC-alpha serine/threonine-protein kinase (Homo sapiens), sequence (P31749 whole entry): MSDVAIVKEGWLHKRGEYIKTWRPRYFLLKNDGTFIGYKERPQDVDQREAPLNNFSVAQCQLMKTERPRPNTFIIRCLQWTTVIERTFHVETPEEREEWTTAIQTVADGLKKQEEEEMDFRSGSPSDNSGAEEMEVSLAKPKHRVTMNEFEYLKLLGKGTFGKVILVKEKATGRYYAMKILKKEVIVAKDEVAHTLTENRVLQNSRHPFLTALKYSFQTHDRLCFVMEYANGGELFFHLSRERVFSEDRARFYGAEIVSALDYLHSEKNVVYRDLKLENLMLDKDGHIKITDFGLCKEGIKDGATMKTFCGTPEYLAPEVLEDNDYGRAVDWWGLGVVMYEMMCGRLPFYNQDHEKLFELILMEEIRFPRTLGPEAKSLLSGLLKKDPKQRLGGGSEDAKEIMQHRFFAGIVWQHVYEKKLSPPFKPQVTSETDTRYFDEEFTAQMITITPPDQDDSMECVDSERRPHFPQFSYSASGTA
The test system of a further series is Plasma. The experiment in a line: Metabolic stability in rat plasma assessed as compound remaining at 1 uM after 60 mins by Lc/Ms method. Format: ADME, cell-free. Conditions: 1 h. A digest of the protocol: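 Compound at 1 µM (2.5% DMSO final) in fresh rat plasma at 37 °C. Stopped at 0, 30 and 60 min with two volumes methanol plus internal standard, then LC-MS. Percent parent remaining relative to 0 min, from peak area ratios to internal standard. Duplicate runs, with a plasma-labile positive control.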

The subject of a further series is HeLa. Kind of series: Growth inhibition of human HeLa cells after 72 hrs by ATPlite assay. Format: functional. A digest of the protocol:
as §1

Another series has as its system Liver microsomes. The experiment in a line: Metabolic stability in rat liver microsomes. It is filed as ADME, Microsome. A digest of the protocol: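 Rat liver microsomes (1 mg/ml protein) with 4µM compound in 50mM phosphate pH 7.2. Pre-incubated 5 min at 37.5 °C, then started with 2mM NADPH and run 1 h. Samples taken every 15 min, quenched in methanol with internal standard, analyzed by LC-MS. Duplicate runs alongside two control compounds of known half-life. Half-life reported.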
For orientation: Liver microsomes are a subcellular fraction often used to study metabolism.

The structures appear in SMILES notation. Activity calls are given as the source filed them. The rule behind the calls is not given here.

As a reminder, the GI50 is the concentration that inhibits growth by half. What is called IC50 is the concentration that inhibits the measured activity by half.

Take `Nc1ccc(C#Cc2n[nH]c3ccccc23)cc1`: the figures for the 50% growth inhibitory concentration (GI50) in the series on MDA-MB-231, in the series on MCF7 and in the series with PC-3 were 8.28 µM, 3.23 µM and 2.51 µM, respectively. In addition, the IC50 in [1] is 1.05 µM; in series [2], more than 100 µM; in series [3], 39.2 µM; in [4], more than 100 µM; in [5], 4.97 µM; in series [6], 10.8 µM. For the same compound, the inhibition result in [7] was “inactive”.

Take `C(#Cc1n[nH]c2ccccc12)c1ccccn1`: the IC50 is more than 100 µM in series [1], more than 25 µM in [3], more than 100 µM in series [5] and more than 50 µM in series [6]. For the same compound, the inhibition entry in series [7] was “inactive”.

In the case of `CN(C)CC#Cc1n[nH]c2ccccc12`, the IC50 in [1] is more than 50 µM; in series [3], more than 100 µM; in series [5], more than 100 µM; in [6], more than 50 µM. The inhibition result in [7] was “inactive”.

On to `Nc1cccc(C#Cc2n[nH]c3ccccc23)c1`, for which the GI50 was 8.29 µM with MDA-MB-231, 10.4 µM in the series on MCF7, 5.21 µM with HeLa and 2.84 µM in the series with PC-3. Also, the Stability with Plasma was 100%. The compound also had a t1/2 in the series with Liver microsomes of more than 1 h. For the same compound, the IC50 in [2] and in series [4] was more than 100 µM in each case. Also, the inhibition entry in series [7] was “inactive”.

Take `C(#Cc1n[nH]c2ccccc12)c1cccnc1`: the GI50 with MDA-MB-231 was 10.5 µM; in the series with MCF7 it was 3.66 µM; in the series with HeLa, 5.21 µM; in the series with PC-3, 6.81 µM. Besides, the IC50 in series [5] is more than 100 µM; in series [6], more than 50 µM. Moreover, the inhibition entry in series [7] was “inactive”.

With `Nc1ccccc1C#Cc1n[nH]c2ccccc12`, the IC50 in series [1] was more than 100 µM; in series [3] it was more than 100 µM; in series [5] it was more than 100 µM; in series [6], more than 50 µM. Besides, the inhibition result in series [7] was “inactive”.

Take `C(#Cc1n[nH]c2ncccc12)c1ccncc1`: the figures for the IC50 in [1] and in series [3] were 3.05 µM and more than 50 µM, respectively. Further, the inhibition entry in [7] is “inactive”.

As to `C(#Cc1n[nH]c2ccccc12)c1ccsc1`, the 50% inhibitory concentration (IC50) in [1], in series [3], in [5] and in series [6] was more than 100 µM throughout. Further, the inhibition entry in series [7] was “inactive”.

Consider `FC(F)(F)c1cc(C#Cc2n[nH]c3ccccc23)cc(C(F)(F)F)c1`, for which the IC50 in series [1], in [3], in series [5] and in series [6] was more than 100 µM in each case. The inhibition entry in series [7] is “inactive”.

Turning to `C(#Cc1n[nH]c2ccccc12)c1ccccc1`, the IC50 is more than 100 µM in series [1], more than 50 µM in series [3], more than 100 µM in series [5] and more than 50 µM in series [6]. The inhibition entry in series [7] is “inactive”.

On to `N#Cc1ccc(C#Cc2n[nH]c3ccccc23)cc1`, for which the IC50 in series [1] was more than 100 µM; in series [3], more than 100 µM; in series [5], more than 100 µM; in series [6] it was more than 50 µM. For the same compound, in series [7], the inhibition result is “inactive”.

`Fc1cc(F)cc(C#Cc2n[nH]c3ccccc23)c1`: the half-maximal inhibitory concentration (IC50) is more than 100 µM in series [1], more than 100 µM in [3], more than 100 µM in [5] and more than 200 µM in [6]. Moreover, in series [7], the inhibition entry is “inactive”.

On to `C(#CC1CC1)c1n[nH]c2ccccc12`, for which the IC50 in series [1] is more than 100 µM; in series [3], more than 100 µM; in series [5], more than 100 µM; in series [6], more than 50 µM. For the same compound, in [7], the inhibition entry was “inactive”.

Regarding `C(#CC1CCCC1)c1n[nH]c2ccccc12`, the IC50 in [1] is more than 100 µM; in [3] it was more than 100 µM; in series [5], more than 100 µM; in series [6], more than 50 µM. Further, the inhibition entry in [7] is “inactive”.

On to `C(#Cc1n[nH]c2ncccc12)c1cccnc1`, for which the IC50 in [1] is 9 µM; in [3] it was more than 50 µM; in series [5], 5 µM; in series [6], more than 10 µM. Besides, the inhibition entry in series [7] was “inactive”.

(Values after ChEMBL document CHEMBL1629532, “Design, synthesis, and structure-activity relationships of 3-ethynyl-1H-indazoles as inhibitors of the phosphatidylinositol 3-kinase signaling pathway” (J Med Chem, 2010).)
